Experimental data gathered from unrelated publications.
Each line is one published result; the experiments were not run side by side.
Target: Serine/threonine-protein kinase Nek7 (NEK7, Homo sapiens, UniProt Q8TDX7)

The inhibition of `CCN1CCN(Cc2ccc(NC(=O)c3ccc(C)c(Oc4ccnc5[nH]ccc45)c3)cc2C(F)(F)F)CC1` is reported as -0.545% (target engagement in cells; inhibitor; chemoproteomics; A-375; 0.5 µM).
With `CCN(CC)CCNC(=O)c1c(C)[nH]c(/C=C2\C(=O)Nc3ccc(F)cc32)c1C` the inhibition was -6% (enzyme activity; inhibitor; 10 µM).
`CN1CC(Oc2cnc(C#N)cc2-c2ccn3nc(NC(=O)C4CC4)cc3c2)C1` has an inhibition of 0% (enzyme activity; inhibitor; 1 µM).
With `O=C(Nc1cnn(-c2csc(C(=O)NC3COC3)c2)c1)Nc1c(F)cccc1Cl` the remaining activity was 88.1% (enzyme activity; inhibitor; 5 µM).
For `CN1CCC2(CC1)NC(=O)c1c(c3ccc(Cl)c(Cl)c3n1C)C2C#N` (racemic), the ΔTm was -0.4 °C (thermal stability; DSF; 10 µM).
For `CC(C)(O)c1cncc(-c2nc3ccc(F)cc3n2C2CC2)c1`, the remaining binding was 100% (cell-free assay; competition with immobilised ligand; 1 µM).
`Cc1ccc(NC(=O)c2ccc(C)c(C(F)(F)F)c2)cc1C#Cc1nn(C2CCC(O)CC2)c2ncnc(N)c12` (stereo not shown) has a remaining signal of 98% (cell-free assay; 10 µM).
The ΔTm of `Cn1c2c(Cl)c(Cl)ccc2c2cn[nH]c(=O)c21` is reported as 0 °C (thermal stability; DSF; 10 µM).
With `CCOc1cc(-c2nncn2C)ccc1Nc1ncc2cc(C)nc(NCC(C)(C)C)c2n1` the inhibition was less than 15% (enzyme activity; inhibitor; FRET; 1 µM).
`CC(C)(C)c1nc(-c2cccc(NS(=O)(=O)c3c(F)cccc3F)c2F)c(-c2ccnc(N)n2)s1` gave a remaining activity of 42% (enzyme activity; inhibitor; radiometric; 1 µM).
With `CNC(=O)c1cc(Oc2ccc(NC(=O)Nc3ccc(Cl)c(C(F)(F)F)c3)cc2)ccn1` the inhibition was -7% (enzyme activity; inhibitor; 10 µM).
`c1ccc(CNc2nc(N3CCOc4ccccc43)nc3c2CCCC3)cc1` gave an inhibition of -6% (target engagement in cells; inhibitor; chemoproteomics; 20 mM).
For `Cc1ccc(Nc2nccc(N(C)c3ccc4c(C)n(C)nc4c3)n2)cc1S(N)(=O)=O`, the inhibition was -6% (enzyme activity; inhibitor; 0.3 µM).
The remaining binding of `O=C1NC(c2ccccn2)Sc2ccccc21` (stereo not shown) is reported as 68% (cell-free assay; competition with immobilised ligand; 1 µM).
With `CCN1CCC2(CC1)NC(=O)c1c(c3ccc(Cl)c(Cl)c3n1C)C2C#N` (racemic) the ΔTm was -0.2 °C (thermal stability; DSF; 10 µM).
With `CCOC(=O)c1cc2cc(-c3cc(C(=O)NCc4ccc(C(=O)O)cc4)nn3C)ccc2[nH]1` the remaining binding was 100% (cell-free assay; competition with immobilised ligand; 0.1 µM).
The remaining activity of `CCCOc1ccc(OC)c(F)c1C(=O)c1ccc(C(=O)N[C@@H]2CNC[C@H]2NC(=O)c2ccc3[nH]ncc3c2)cc1` is reported as 96% (enzyme activity; inhibitor; 10 µM).
With `O=C1NC(=O)c2cc(Nc3ccc(F)cc3)c(Nc3ccc(F)cc3)cc21` the remaining signal was 103% (cell-free assay; 0.5 µM).
For `Cc1c[nH]c2nccc(Oc3c(F)cc(Nc4cc(Cl)nc(N)n4)cc3F)c12`, the remaining binding was 100% (cell-free assay; competition with immobilised ligand; 0.1 µM).
`Nc1ncnc2occ(-c3ccc(NC(=O)Nc4cc(C(F)(F)F)ccc4F)cc3)c12` has a remaining signal of 4% (cell-free assay; inhibitor; 20 µM).
`Cc1cc(NC(=O)c2cccc3cc(-c4cccc5[nH]nc(N)c45)ccc23)ccc1F` has an activity vs control of 96% (enzyme activity; inhibitor; 0.1 µM).
`CN([C@@H]1CCc2c(CC(=O)O)c3cc(S(C)(=O)=O)ccc3n2C1)S(=O)(=O)c1ccc(F)cc1` has a remaining binding of 98% (cell-free assay; competition with immobilised ligand; 1 µM).
For `Cc1ccc(C(=O)Nc2ccc(CN3CCN(C)CC3)c(C(F)(F)F)c2)cc1C#Cc1cnc2cccnn12`, the remaining activity was 93% (enzyme activity; inhibitor; 23.5 nM).
With `CN1CCN(c2cnc3c(C4CCN(C(=O)c5ccc(OC(F)(F)F)cc5N)CC4)ncnc3c2)CC1` the remaining binding was 100% (cell-free assay; competition with immobilised ligand; 1 µM).
`O=C1Nc2ccc(Cl)cc2C1=Cc1cc(Cl)c(O)c(Cl)c1` has a remaining signal of 100% (cell-free assay; 0.5 µM).
`Cn1c2c(c3ccc(Cl)c(Cl)c31)C(C#N)C(C)(C)NC2=O` (stereo not shown) gave a ΔTm of -0.6 °C (thermal stability; DSF; 10 µM).
With `CO[C@@H](C)c1c(Nc2ccc([C@@H](N(C)C(=O)C3CCS(=O)(=O)CC3)C(F)(F)F)cc2)cnc2cc(Cl)nn12` the remaining binding was 91% (cell-free assay; competition with immobilised ligand; 1 µM).
`Cn1c2c(c3ccc(Cl)c(Cl)c31)C(C#N)C1(CCNCC1)NC2=O` (racemic) gave a ΔTm of -0.1 °C (thermal stability; DSF; 10 µM).
`CCN(CC)c1ccc(C2=NNC(=O)CC2C)cc1[N+](=O)[O-]` (stereo not shown) has a remaining activity of 107% (enzyme activity; inhibitor; 10 µM).
For `CCC1(CC)NC(=O)c2c(c3ccc(Cl)c(Cl)c3n2C)C1C#N` (stereo not shown), the ΔTm was -0.4 °C (thermal stability; DSF; 10 µM).
With `N#Cc1ccc(Nc2ccc3[nH]c(=O)[nH]c3c2)c(Cl)c1` the remaining binding was 100% (cell-free assay; competition with immobilised ligand; 1 µM).
